Legend:
[1] = Cytotoxicity against human MRC5 cells after 72 hrs by MTT assay; assay type: cell-based
Method in brief: (§1)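 Standard 72-h MTT cytotoxicity assay, reported as GI50. Cancer lines were run alongside non-transformed MRC-5 lung fibroblasts.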

T47D [2] = assay: Cytotoxicity against human T47D cells after 72 hrs by MTT assay; assay type: functional; method in brief: as §1
HCT-116 = assay: Cytotoxicity against human HCT116 cells after 72 hrs by MTT assay; assay type: functional; details: HCT-116, 72 h; method in brief: as §1
[3] = Cytotoxicity against human MDA468 cells after 72 hrs by MTT assay; assay type: functional; details: MDA-MB-468, 72 h
Method in brief: (§2)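 MDA-468 cells were exposed to compound for 24, 48 or 72 h and growth inhibition was read by MTT assay. GI50 is the mean ± s.d. of three independent assays.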

MCF7 [4] = assay: Cytotoxicity against human MCF7 cells after 72 hrs by MTT assay; assay type: functional; details: MCF7, 72 h; method in brief: as §1
[5] = Cell cycle arrest in human MDA468 cells assessed as accumulation at G2/M phase at 0.5 uM after 20 hrs by flow cytometry; assay type: functional, cell-based; details: MDA-MB-468
Method in brief: (§3)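 Cells in exponential growth seeded at 4×10^5, incubated overnight at 37 °C in humidified 5% CO2, then exposed to compound for 20 h. Cells collected, washed once in cold PBS, resuspended in hypotonic fluorochrome solution, and analysed for cell-cycle distribution (% G2/M DNA content) by flow cytometry. Mean ± s.d. of three independent experiments; DMSO vehicle control.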

MRC5 [6] = assay: Metabolic stability of the compound in human MRC5 cells at 1 uM; assay type: ADME, cell-based; details: mrc5, 1 µM
MCF7 [7] = assay: Metabolic stability of the compound in human MCF7 cells at 1 uM; assay type: ADME, cell-based; details: mcf7, 1 µM
[8] = Cytotoxicity against human MDA468 cells after 24 hrs by MTT assay; assay type: functional; details: MDA-MB-468, 24 h; method in brief: as §2
[9] = Cell cycle arrest in human MDA468 cells assessed as accumulation at G2/M phase at 1 uM after 20 hrs by flow cytometry; assay type: functional, cell-based; details: MDA-MB-468; method in brief: as §3
MDA-MB-468 = assay: Induction of apoptosis in human MDA468 cells assessed as appearance of apoptotic bodies after 20 hrs by annexinV/propidium iodide staining; assay type: functional, cell-based
Method in brief: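 After overnight culture, 4×10^5 cells per well were treated with compound at 0.5, 1 and 10 μM for 20 h. Apoptosis was measured by annexin V/PI double staining and flow analysis, scored as early (annexin V-positive) plus late (annexin V- and PI-positive) apoptotic cells. Mean ± s.d. of three independent experiments versus DMSO vehicle control.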

[10] = Cytotoxicity against human MDA468 cells after 48 hrs by MTT assay; assay type: functional; details: MDA-MB-468, 48 h; method in brief: as §2
T47D [11] = assay: Ratio of GI50 for human MRC5 cells to GI50 for human T47D cells
Method in brief: (§4)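 Selectivity was calculated as GI50 in non-transformed MRC-5 fibroblasts divided by GI50 in each cancer line. All GI50 values came from 72-h MTT assays.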

MRC5 [12] = assay: Ratio of GI50 for human MRC5 cells to GI50 for human MDA468 cells; method in brief: as §4
MRC5 [13] = assay: Ratio of GI50 for human MRC5 cells to GI50 for human HCT116 cells; method in brief: as §4
MRC5 [14] = assay: Ratio of GI50 for human MRC5 cells to GI50 for human MCF7 cells; method in brief: as §4

| Stability (MRC5 [6]) | Stability (MCF7 [7]) | Structure (SMILES) | GI50 at 72 h [1] [µM] | GI50 (T47D [2]) [µM] | GI50 (HCT-116) [µM] | GI50 [3] [µM] | GI50 (MCF7 [4]) [µM] | Activity [5] [%] | GI50 [8] [µM] | Activity [9] [%] | Activity (MDA-MB-468) | GI50 [10] [µM] | RatioGI50 (T47D [11]) | RatioGI50 (MRC5 [12]) | RatioGI50 (MRC5 [13]) | RatioGI50 (MRC5 [14]) |
| --- | --- | --- | --- | --- | --- | --- | --- | --- | --- | --- | --- | --- | --- | --- | --- | --- |
| – | – | COc1ccc(CS(=O)(=O)/C=C/c2ccc(OC)c(OC)c2OC)cc1N | > 30 | 5.9 | 5.31 | 3.48 | 5.95 | – | – | – | – | – | – | – | – | – |
| – | – | COc1ccc(CS(=O)(=O)CC(=O)Nc2c(C)cc(C)cc2C)cc1N | > 30 | > 30 | > 30 | > 30 | > 30 | – | – | – | – | – | – | – | – | – |
| – | – | COc1cc(OC)c(/C=C/S(=O)(=O)Cc2ccc(OC)c(N)c2)c(OC)c1 | 0.08 | – | < 0.01 | 0.03 | < 0.01 | – | – | – | – | – | – | – | – | – |
| – | – | COc1cc(OC)c(NC(=O)CS(=O)(=O)Cc2ccc(OC)c([N+](=O)[O-])c2)c(OC)c1 | > 30 | > 30 | 18.8 | > 30 | > 30 | – | – | – | – | – | – | – | – | – |
| – | – | COc1cc(/C=C/S(=O)(=O)Cc2ccc(OC)c([N+](=O)[O-])c2)cc(OC)c1 | > 30 | > 30 | > 30 | 16.5 | > 30 | – | – | – | – | – | – | – | – | – |
| Stable | Stable | COc1cc(OC)c(/C=C/[S+]([O-])Cc2ccc(OC)c(N)c2)c(OC)c1 (configuration not stated) | > 30 | 0.06 | < 0.01 | < 0.01 | < 0.01 | 77 | 0.559 | 85 | Dose-dependent effect | 0.137 | – | – | – | – |
| – | – | COc1ccc(CS(=O)(=O)CC(=O)Nc2c(C)cc(C)cc2C)cc1[N+](=O)[O-] | 28 | > 30 | 7.91 | > 30 | > 30 | – | – | – | – | – | – | – | – | – |
| – | – | COc1ccc(CS(=O)(=O)/C=C/c2c(OC)cccc2OC)cc1N | 17.1 | 0.05 | 0.02 | 0.06 | 0.04 | – | – | – | – | – | <280 | <280 | <280 | <280 |
| – | – | COc1ccc(CS(=O)(=O)/C=C/c2ccc(OC)c(OC)c2OC)cc1[N+](=O)[O-] | > 30 | > 30 | 27.9 | 21.9 | > 30 | – | – | – | – | – | – | – | – | – |
| – | – | COc1ccc(CS(=O)(=O)CC(=O)Nc2ccccc2)cc1[N+](=O)[O-] | > 30 | > 30 | > 30 | > 30 | > 30 | – | – | – | – | – | – | – | – | – |
| – | – | COc1ccc(CS(=O)(=O)/C=C/c2c(OC)cccc2OC)cc1[N+](=O)[O-] | > 30 | > 30 | 10.2 | 5.46 | 13.7 | – | – | – | – | – | – | – | – | – |
| Stable | Stable | COc1cc(OC)c(/C=C/S(=O)(=O)Cc2ccc(OC)c(NCC(=O)O)c2)c(OC)c1 [RIGOSERTIB] | 0.71 | < 0.01 | 0.05 | 0.02 | 0.05 | 58 | 0.601 | 84 | Dose-dependent effect | 0.302 | – | – | – | – |
| – | – | COc1cc(/C=C/S(=O)(=O)Cc2ccc(OC)c(N)c2)cc(OC)c1 | > 30 | 0.53 | 0.54 | 0.52 | 0.49 | – | – | – | – | – | <80 | <80 | <80 | <80 |
| – | – | COc1ccc(OC)c(NC(=O)CS(=O)(=O)Cc2ccc(OC)c([N+](=O)[O-])c2)c1 | > 30 | > 30 | > 30 | > 30 | > 30 | – | – | – | – | – | – | – | – | – |
| – | – | COc1cc(OC)c(/C=C/S(=O)(=O)Cc2ccc(OC)c(NC(C)=O)c2)c(OC)c1 | 0.81 | – | 0.15 | – | 0.35 | – | – | – | – | – | – | – | – | – |
| – | – | COc1cc(OC)c(/C=C/S(=O)(=O)Cc2ccc(OC)c([N+](=O)[O-])c2)c(OC)c1 | 2.91 | – | 0.66 | – | 0.88 | – | – | – | – | – | – | – | – | – |
| – | – | COc1ccc(CS(=O)(=O)CC(=O)Nc2ccccc2)cc1N | > 30 | > 30 | > 30 | > 30 | > 30 | – | – | – | – | – | – | – | – | – |

— ChEMBL document CHEMBL1770091, “Synthesis and biological evaluation of benzyl styrylsulfonyl derivatives as potent anticancer mitotic inhibitors” (Bioorg Med Chem Lett, 2011)
